Screening data (PubChem BioAssay)
pPAFAH FP inh: inhibitors of human plasma PAF acetylhydrolase (pPAFAH); Q13093; recombinant pPAFAH, FP-rhodamine probe fluorescence polarization; inhibition, % at 3.39 µM; 330,000 compounds, 1.5% hits;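 active means inhibition above the mean inhibition across the screen plus 3 SD, cut at about 25% in these data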;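 further: inhibitors block binding of the rhodamine activity-based probe so polarization drops; 0% = enzyme with DMSO and 100% = wells lacking pPAFAH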
Target sequence (Q13093 whole entry, looked up): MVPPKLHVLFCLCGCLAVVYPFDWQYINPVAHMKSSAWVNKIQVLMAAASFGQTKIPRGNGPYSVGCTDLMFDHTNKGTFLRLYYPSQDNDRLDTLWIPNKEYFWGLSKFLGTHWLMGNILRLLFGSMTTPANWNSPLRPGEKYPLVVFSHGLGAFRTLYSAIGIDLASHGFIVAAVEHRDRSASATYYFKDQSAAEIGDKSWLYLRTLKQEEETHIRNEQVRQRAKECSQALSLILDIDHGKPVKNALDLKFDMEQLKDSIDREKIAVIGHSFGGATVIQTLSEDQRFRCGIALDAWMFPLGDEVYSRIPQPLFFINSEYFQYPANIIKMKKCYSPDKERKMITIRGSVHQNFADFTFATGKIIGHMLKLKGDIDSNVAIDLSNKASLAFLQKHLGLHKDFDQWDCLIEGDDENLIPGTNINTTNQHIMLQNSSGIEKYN
PAFAH1B2 FP inh: PAFAH1B2 (human) inhibition. P68402. recombinant PAFAH1B2, FP-rhodamine activity probe, fluorescence polarization. inhibition, % at 3.39 µM. 340,000 compounds, 1.2% hits;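 active means inhibition above the mean of all tested compounds plus 3 SD, cut at about 24% in these data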;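 further: 0% = enzyme with DMSO and 100% = wells lacking PAFAH1B2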
Target sequence (P68402 whole entry, looked up): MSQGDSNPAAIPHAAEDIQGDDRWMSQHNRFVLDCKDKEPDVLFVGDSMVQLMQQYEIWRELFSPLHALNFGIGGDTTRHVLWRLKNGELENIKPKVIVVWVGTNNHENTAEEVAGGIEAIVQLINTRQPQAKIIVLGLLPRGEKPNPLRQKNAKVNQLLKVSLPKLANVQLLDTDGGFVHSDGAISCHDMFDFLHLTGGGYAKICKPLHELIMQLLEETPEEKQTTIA
PAFAH1B3 inh: inhibitors of human PAFAH1B3. inhibition, % at 3.39 µM. recombinant PAFAH1B3, FP-rhodamine probe, fluorescence polarization. Q15102. 340,000 compounds, 0.28% hits;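 active means inhibition above the screen-wide average of all tested compounds plus 3 SD, cut at about 25% in these data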;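 further: 0% = enzyme with DMSO only and 100% = wells lacking PAFAH1B3 protein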
RBBP9 inhibitor: human RBBP9 hydrolase inhibition; inhibition, % at 7.94 µM; AID 1515; O75884; 220,000 compounds, 0.2% hits; recombinant RBBP9, FP-Rh probe fluorescence polarization;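 active means inhibition above the campaign mean of all tested compounds plus 3 SD, cut at about 14% in these data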;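 further: plate controls were DMSO wells with RBBP9 for no effect and wells lacking RBBP9 protein for full effect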
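Test system: recombinant human RBBP9; Timing: 30 min then 45 min, 25 °C; Detection: fluorescence polarization; Control set: RBBP9 with DMSO as uninhibited control, no-protein wells as full inhibition; Compound dosing: one concentration, 7.94 µM nominal, 0.794% DMSO; Probe or stimulus: FP-Rh activity-based probe, 375 nM before mixing.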
PAFAH2 inh: PAFAH2 (human) inhibition; 340,000 compounds, 0.99% hits; recombinant PAFAH2, FP-rhodamine activity probe, fluorescence polarization; Q99487; inhibition, % at 3.39 µM; AID 492956;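 active means inhibition above the mean over all tested compounds plus 3 SD, cut at about 30% in these data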;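 further: inhibitors block probe labeling of enzyme so polarization drops; 0% = enzyme with DMSO and 100% = wells lacking PAFAH2 protein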
Numbers without * were called inactive; . = no result shown. The list is not random: actives were taken first. Their share in the collection is about 2.7%.

SMILES | pPAFAH FP inh | PAFAH1B2 FP inh | PAFAH1B3 inh | RBBP9 inhibitor | PAFAH2 inh
CS(=O)(=O)N(CC(=O)N1CCN(c2ccccc2)CC1)Cc1ccc(Cl)cc1 | 3.8 | 24.8* | -5.4 | -12.0 | 2.0
O=C(O)CC/C(=C\c1ccc2c(c1)OCO2)c1nc2ccccc2s1 | 3.4 | 2.0 | 2.8 | . | 6.0
Cc1cc(C)cc(N(CC(=O)NCCSCc2ccccc2)S(C)(=O)=O)c1 | 30.5* | 6.2 | -2.3 | -11.3 | 7.5
Cc1c(Cc2ccccc2)sc(/N=C/c2ccc3ccccc3c2)c1C(N)=O | 9.7 | -8.5 | -2.0 | -0.4 | -25.1
Nc1nc(-c2ccccc2)c(N=Nc2cccc3ccccc23)s1 | 30.7* | 2.8 | 5.6 | 1.2 | -2.4
Cc1ccc(SCC(=O)OCC(=O)N(C)C2CCS(=O)(=O)C2)cc1C (stereo unspecified) | 24.6* | 3.9 | 6.8 | . | -11.1
NC(=S)N/N=C/c1c[nH]c2ccc(OCc3ccccc3)cc12 | 15.2 | 6.2 | 5.6 | . | 0.3
CCCCC(=O)N/N=C/c1ccc(-c2ccc([N+](=O)[O-])cc2)o1 | 8.0 | 3.4 | -1.8 | 1.3 | 7.6
CC(C)(C)c1ccc(CNC(=O)C2CCCN2C(=O)Nc2ccccc2)cc1 (stereo unspecified) | -2.0 | 25.0* | -0.7 | . | 3.0
N#Cc1c(SC(C(=O)O)c2ccccc2)nc2c(c1-c1cccs1)CCCC2 (stereo unspecified) | 19.9 | 26.9* | 11.0 | -9.6 | -2.0
CC(=O)N1CCCc2cc(S(=O)(=O)NCCC3=CCCCC3)ccc21 | 11.9 | 5.7 | 3.4 | -0.2 | 3.8
COc1ccc2nc(SCC(=O)NCc3ccc(OC)c(OC)c3)[nH]c2c1 | 10.2 | 6.8 | -4.8 | . | -12.7
Cc1ccc(C(C)C)c(OCc2ccc(C(=O)N/N=C/c3ccc(C(=O)O)cc3)cc2)c1 | -11.8 | -17.8 | -30.8 | -10.2 | -50.4
Cn1c(O)c(C=NCCCCCC(=O)O)c(=O)n(C)c1=O | . | 3.6 | 1.6 | . | 2.6
O=C1OC(c2ccc3c(c2)OCO3)=N/C1=C\c1ccc(C(=O)O)cc1 | 3.4 | 1.5 | 10.5 | . | 3.6
O=C(CCNS(=O)(=O)c1ccc(Cl)cc1)N1CCCCCC1 | 11.9 | 26.6* | -4.0 | . | 1.7
COc1ccc(NS(=O)(=O)c2cccc(-c3n[nH]c(=S)n3Cc3ccccc3)c2)cc1 | 26.7* | 14.0 | 8.0 | -8.0 | 2.5
Cc1ccc(CNC(=O)C(=O)NCC2OCCN2S(=O)(=O)c2ccc(Cl)cc2)cc1 (stereo unspecified) | 1.8 | 21.7 | 20.6 | . | 5.3
CCOC(=O)C1(CCCc2ccccc2)CCN(C(=O)CCOC)CC1 | -0.7 | 3.5 | 1.1 | -9.8 | -6.7
O=C1/C(=C/c2cccs2)CCC/C1=C\c1cccs1 | 29.1* | 11.7 | 8.2 | . | -1.4
O=C(CSc1ncn[nH]1)N1CCOCC1 | 0.5 | 6.3 | -2.1 | 1.4 | 4.4
CCc1nnc(NC(=O)CSc2nnc(C)c(=O)n2N)s1 | 7.5 | 7.8 | -0.3 | . | -0.9
C=CCNC(=O)/C(=C\c1ccc(Br)cc1)NC(=O)c1ccccc1OC | 1.7 | -4.7 | 8.0 | -4.9 | 3.1
CC(C)CNC(=O)c1cccc(NC(=O)CSc2ccc(Cl)cc2)c1 | 3.4 | 30.2* | 7.2 | -8.4 | -3.5
CCOC(=O)c1c(-c2ccc(-c3ccccc3)cc2)csc1NC(=O)C1C2CCC(O2)C1C(=O)O (stereo unspecified) | 28.4* | -1.7 | 5.0 | -9.1 | -3.3
SMILES | pPAFAH FP inh | PAFAH1B2 FP inh | PAFAH1B3 inh | RBBP9 inhibitor | PAFAH2 inh
Cc1ccc([N+](=O)[O-])cc1NC(=O)Cc1cccs1 | 26.6* | -1.9 | 2.0 | -1.9 | 0.5
CC1CC(C)CN(S(=O)(=O)c2ccc(C(=O)NNC(=O)c3ccccc3F)cc2)C1 (stereo unspecified) | 2.3 | 26.1* | 3.5 | . | 4.8
COc1ccc(Nc2nc(Nc3ccc(OC)cc3)nc(SC3=NCCS3)n2)cc1 | 34.2* | 0.8 | 7.4 | -8.0 | 5.9
Clc1ccc2c(c1)c1cc(Cl)ccc1n2CN1CCOCC1 | 27.4* | -0.8 | 5.5 | -10.1 | -5.2
NS(=O)(=O)c1ccc(N=Nc2ccc(O)c3ncccc23)cc1 | 26.8* | 0.2 | 5.6 | . | 7.0
Cc1ccc(S(=O)(=O)NCCNC(=O)c2ccc(C)nc2)cc1 | 0.3 | 2.5 | 10.1 | . | 6.4
CCOc1ccc(NC(=O)CN(C)C(=O)c2cc(-c3ccco3)nc3ccccc23)cc1OCC | . | 1.5 | 3.0 | . | -0.3
COc1ccc(C(=O)NCC(=O)OCC(=O)NC2CCCCCC2)cc1OC | -7.0 | 10.0 | 4.5 | . | 3.7
N#Cc1ccsc1NC(=O)C1CCCN1S(=O)(=O)c1cccs1 (stereo unspecified) | 3.5 | 3.6 | 0.8 | . | 0.9
C[C@H]1CN([C@@H](C)CO)C(=O)c2cc(NC(=O)Cc3ccccc3)ccc2O[C@H]1CN(C)Cc1ccccc1 | 4.3 | 2.2 | 4.0 | . | 12.1
CC(=O)Nc1sc(N)nc1-c1ccccc1 | 2.5 | -3.7 | -6.9 | -3.5 | 0.4
Cc1ccc(NC(=S)Nn2cnnc2)cc1 | -0.7 | 2.5 | 10.6 | -0.5 | 8.7
O=C(c1ccccc1NS(=O)(=O)c1ccc(F)cc1)N1CCCCC1 | 5.4 | 16.3 | 6.1 | . | -4.2
Cc1ccccc1NC(=O)COC(=O)Cc1ccsc1 | 27.2* | 4.8 | 1.9 | -2.6 | 8.6
CCC(C)c1c(N)n(S(=O)(=O)c2ccc(C)cc2)oc1=O (stereo unspecified) | . | 41.8* | -1.7 | . | 2.4
Clc1ccc(N=C2SCC3CCCCN23)cc1 (stereo unspecified) | 1.3 | 0.9 | -4.5 | . | 4.5
O=C(O)c1cc(N/N=C/c2ccc(-c3ccc(F)cc3)o2)ccc1Cl | 31.3* | 4.9 | 4.7 | . | -0.4
O=C1CC(/C=C/c2ccco2)=Nc2ccccc2N1 | 26.5* | 6.2 | 9.7 | -8.9 | 6.8
CC(C)CC(C(=O)Nc1ccccc1)N1C(=O)C2C3C=CC(C3)C2C1=O (stereo unspecified) | 7.3 | 2.3 | 2.9 | -0.4 | 0.8
COc1ccc(C(=O)OCC(=O)Nc2ccc(OC)c(S(=O)(=O)N3CCCCC3)c2)cc1[N+](=O)[O-] | . | 0.9 | -1.0 | . | 15.5
Brc1ccc(CSc2nccn2-c2ccccc2)cc1 | 0.4 | 24.2* | 5.1 | -2.8 | 13.1
O=C(CCc1ccccc1)NC(=S)Nc1ccccc1[N+](=O)[O-] | -1.7 | 8.4 | 1.1 | . | 5.0
O=C1c2ccccc2-c2n[nH]c(=O)c3ccc(N4CCCCC4)c1c23 | 32.6* | 8.2 | 9.8 | -2.2 | 12.9
CCCCc1n[nH]c(=S)n1Cc1ccc(Cl)cc1 | 3.0 | 26.7* | 5.3 | -11.3 | 1.0
CCOc1ccc(OCCSc2nc3ccccc3c(=O)[nH]2)cc1 | 2.9 | 31.1* | -6.1 | -9.1 | 3.5
